Data taken from ChEMBL document CHEMBL2346664, “Synthesis, characterization and in vitro anticancer evaluation of novel 1,2,4-triazolin-3-one derivatives” (2013).

How the values were obtained:
Assay type in all cases: functional
SNB-19 [1] = experiment: Growth inhibition of human SNB19 cells assessed as cell growth at 10 '-5 M after 48 hrs by sulforhodamine B assay; details: SNB-19, 48 h, read-out: Activity
COLO 205 = experiment: Growth inhibition of human COLO205 cells assessed as cell growth at 10 '-5 M after 48 hrs by sulforhodamine B assay; details: COLO 205, 48 h, read-out: Activity
How it was run: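 In the same five-dose SRB screen (48 h, 37 °C, 5% CO2), percentage growth was computed at each concentration from time-zero (Tz), control (C) and treated (Ti) absorbances. The formula was [(Ti−Tz)/(C−Tz)]×100 when Ti ≥ Tz, or [(Ti−Tz)/Tz]×100 when Ti < Tz.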

UACC-257 = experiment: Growth inhibition of human UACC257 cells assessed as cell growth at 10 '-6 M after 48 hrs by sulforhodamine B assay; details: UACC-257, 48 h, read-out: Activity
[2] = Growth inhibition of human NCI-ADR-RES cells assessed as growth inhibition at 10 uM after 48 hrs by sulforhodamine B assay; details: read-out: GI
OVCAR-3 [3] = experiment: Growth inhibition of human OVCAR3 cells assessed as growth inhibition at 10 uM after 48 hrs by sulforhodamine B assay; details: OVCAR-3, 48 h, read-out: GI
SNB-75 [4] = experiment: Growth inhibition of human SNB75 cells assessed as cell growth at 10 '-6 M after 48 hrs by sulforhodamine B assay; details: SNB-75, 48 h, read-out: Activity
NCI-H23 [5] = experiment: Growth inhibition of human NCI-H23 cells assessed as cell growth at 10 '-6 M after 48 hrs by sulforhodamine B assay; details: NCI-H23, 48 h, read-out: Activity
HOP-62 = experiment: Growth inhibition of human HOP62 cells assessed as cell growth at 10 '-6 M after 48 hrs by sulforhodamine B assay; details: HOP-62, 48 h, read-out: Activity
HL-60(TB) = experiment: Growth inhibition of human HL-60(TB) cells assessed as cell growth at 10 '-6 M after 48 hrs by sulforhodamine B assay; details: HL-60, 48 h, read-out: Activity
How it was run: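 Five-dose NCI protocol with final concentrations of 0.01–100 µM and drug diluted from a DMSO stock (400× the top concentration) in medium with gentamicin. Cells were pre-incubated 24 h, then exposed 48 h at 37 °C. Suspension cells were fixed with 16% final TCA, SRB-stained and read at 515 nm. Percentage growth at each level was [(Ti−Tz)/(C−Tz)]×100, or [(Ti−Tz)/Tz]×100 when Ti < Tz.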

MDA-MB-231 = experiment: Growth inhibition of human MDA-MB-231 cells assessed as cell growth at 10 '-7 M after 48 hrs by sulforhodamine B assay; details: MDA-MB-231, 48 h, read-out: Activity
SK-MEL-5 [6] = experiment: Growth inhibition of human SK-MEL-5 cells assessed as cell growth at 10 '-7 M after 48 hrs by sulforhodamine B assay; details: SK-MEL-5, 48 h, read-out: Activity
HT-29 = experiment: Growth inhibition of human HT-29 cells assessed as cell growth at 10 '-7 M after 48 hrs by sulforhodamine B assay; details: HT-29, 48 h, read-out: Activity
SNB-19 [7] = experiment: Growth inhibition of human SNB19 cells assessed as cell growth at 10 '-4 M after 48 hrs by sulforhodamine B assay; details: SNB-19, 48 h, read-out: Activity
ACHN = experiment: Growth inhibition of human ACHN cells after 48 hrs by sulforhodamine B assay
How it was run: (§1)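 NCI 60-cell-line five-dose screen at 0.01, 0.1, 1, 10 and 100 µM final. Cells were plated at 5,000–40,000/well and grown 24 h at 37 °C, 5% CO2, then exposed to drug continuously for 48 h. Adherent cells were fixed with cold TCA (10% final) and stained with SRB; absorbance read at 515 nm. GI50 is the concentration where [(Ti-Tz)/(C-Tz)]×100 = 50, with Tz plates fixed at drug addition.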

RPMI-8226 = experiment: Growth inhibition of human RPMI8226 cells assessed as cell growth at 10 '-4 M after 48 hrs by sulforhodamine B assay; details: RPMI-8226, 48 h, read-out: Activity
SK-OV-3 = experiment: Growth inhibition of human SKOV3 cells assessed as cell growth at 10 '-5 M after 48 hrs by sulforhodamine B assay; details: SK-OV-3, 48 h, read-out: Activity
OVCAR-5 = experiment: Growth inhibition of human OVCAR5 cells assessed as cell growth at 10 '-5 M after 48 hrs by sulforhodamine B assay; details: OVCAR-5, 48 h, read-out: Activity
MDA-MB-435 = experiment: Growth inhibition of human MDA-MB-435 cells after 48 hrs by sulforhodamine B assay; details: MDA-MB-435, 48 h
How it was run: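 NCI 60-cell-line five-dose screen. Cells were plated at 5,000–40,000/well by doubling time and grown 24 h at 37 °C, 5% CO2. Time-zero plates were TCA-fixed. Drug from DMSO stock was tested at 0.01, 0.1, 1, 10 and 100 µM final for 48 h continuous exposure. Read-out was SRB at 515 nm. GI50 is the concentration giving 50% reduction in net protein increase versus untreated control.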

SF-295 = experiment: Growth inhibition of human SF295 cells after 48 hrs by sulforhodamine B assay; details: SF-295, 48 h
BT-549 = experiment: Growth inhibition of human BT549 cells assessed as growth inhibition at 10 uM after 48 hrs by sulforhodamine B assay; details: BT-549, 48 h, read-out: GI
How it was run: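 Percent growth inhibition from the single 10^-5 M NCI-60 screen, reported as 100 minus growth percent. Growth percent was measured after 48 h drug exposure at 37 °C, 5% CO2, using TCA fixation, SRB staining and absorbance at 515 nm, against untreated controls and time-zero plates.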

NCI-H23 [8] = experiment: Growth inhibition of human NCI-H23 cells assessed as cell growth at 10 '-7 M after 48 hrs by sulforhodamine B assay; details: NCI-H23, 48 h, read-out: Activity
[9] = Growth inhibition of human […] cells after 48 hrs by sulforhodamine B assay; how it was run: as §1
SNB-75 [10] = experiment: Growth inhibition of human SNB75 cells assessed as cell growth at 10 '-5 M after 48 hrs by sulforhodamine B assay; details: SNB-75, 48 h, read-out: Activity
OVCAR-3 [11] = experiment: Growth inhibition of human OVCAR3 cells assessed as cell growth at 10 '-8 M after 48 hrs by sulforhodamine B assay; details: OVCAR-3, 48 h, read-out: Activity
SK-MEL-5 [12] = experiment: Growth inhibition of human SK-MEL-5 cells assessed as cell growth at 10 '-8 M after 48 hrs by sulforhodamine B assay; details: SK-MEL-5, 48 h, read-out: Activity
SF-268 = experiment: Growth inhibition of human SF268 cells assessed as cell growth at 10 '-8 M after 48 hrs by sulforhodamine B assay; details: SF-268, 48 h, read-out: Activity
[13] = read-out: LD50 (the source's name)

SMILES: Cc1cc(=O)oc2cc(OCCn3c(C)nn(-c4ccc(Cl)cc4)c3=O)ccc12
- growth at 10 µM (SNB-19 [1]): 39%
- growth at 10 µM (COLO 205): -14%
- growth at 1 µM (UACC-257): 96%
- inhibition of growth at 10 µM [2]: 75.3%
- inhibition of growth at 10 µM (OVCAR-3 [3]): 85.2%
- growth at 1 µM (SNB-75 [4]): 74%
- growth at 1 µM (NCI-H23 [5]): 64%
- growth at 1 µM (HOP-62): 89%
- growth at 1 µM (HL-60(TB)): 91%
- growth at 0.1 µM (MDA-MB-231): 88%
- growth at 0.1 µM (SK-MEL-5 [6]): 92%
- growth at 0.1 µM (HT-29): 106%
- growth at 100 µM (SNB-19 [7]): 20%
- GI50 (ACHN): 5590 nM
- TGI (ACHN): > 1000 nM
- CC50 (ACHN; [13]): > 1000 nM
- growth at 100 µM (RPMI-8226): 45%
- growth at 10 µM (SK-OV-3): 16%
- growth at 10 µM (OVCAR-5): 53%
- GI50 (MDA-MB-435): 2690 nM
- TGI (MDA-MB-435): 8370 nM
- CC50 (MDA-MB-435; [13]): > 1000 nM
- GI50 (SF-295): 4730 nM
- TGI (SF-295): > 1000 nM
- CC50 (SF-295; [13]): > 1000 nM
- inhibition of growth at 10 µM (BT-549): 43.3%
- growth at 0.1 µM (NCI-H23 [8]): 91%
- GI50 [9]: 5700 nM
- TGI [9]: > 1000 nM
- CC50 [9, 13]: > 1000 nM
- growth at 10 µM (SNB-75 [10]): 5%
- growth at 0.01 µM (OVCAR-3 [11]): 111%
- growth at 0.01 µM (SK-MEL-5 [12]): 97%
- growth at 0.01 µM (SF-268): 104%
